T cell HTS – T cell immune modulation candidate; 2C CD8+ T cell-vesicle binding, flow cytometry; hits give low values; response (vesicle binding), % at 7 µM; hit rate 0.068% among 330,000; AID 2052;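 active = response, share of CD8 T cells binding vesicles, and their 90th percentile fluorescence all below set limits, cut at about 80% in these data, passing the limit was not always enough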;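 note: values below 100% mean blocked vesicle binding to the CD8+ T cells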
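Incubation: binding step 1.5 h, 37 °C, antibody labelling 20 min, ice; system: murine 2C transgenic CD8+ T lymphocytes; technique: cytometric PE anti-B7-1 and Alexa647 anti-CD8 signals after 1% paraformaldehyde fixation; also added: QL9-charged Drosophila Ld/ICAM-1/B7-1 vesicles; control set: naked versus QL9-loaded vesicles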
proKLK7 act – proKLK7 (human) activation, primary screen; purified proKLK7, EDANS-DABCYL substrate fluorescence; 100% is mature enzyme control, 0% vehicle; activation, % at 7 µM; hit rate 0.9% among 370,000;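 active = activation above the mean of all tested compounds plus 3 SD, computed per campaign excluding outliers beyond control limits, cut at about 13% in these data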
Target sequence (P49862 whole entry, looked up): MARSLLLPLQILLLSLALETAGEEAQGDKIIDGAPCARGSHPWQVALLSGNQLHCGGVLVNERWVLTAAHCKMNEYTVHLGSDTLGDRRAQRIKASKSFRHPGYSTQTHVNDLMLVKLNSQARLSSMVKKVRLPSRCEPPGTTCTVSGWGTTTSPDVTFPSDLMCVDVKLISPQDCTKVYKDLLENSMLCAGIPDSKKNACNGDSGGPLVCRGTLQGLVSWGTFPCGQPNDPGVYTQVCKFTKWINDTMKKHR
V-ATPase pHluor – alters yeast V-ATPase proton transport; response, % at 10 µM; S. cerevisiae, pHLuorin cytosolic pH fluorescence; hit rate 0.37% among 350,000; in the data active = response mostly above about 7.3%, no sharp cut-off; inactive = mostly below about 5.4%; note: actives read high
Yeast superoxide – yeast age-related superoxide inhibition as caloric restriction mimetic | AID 2690 | superoxide response (% of plate mean), % at 10 µM | S. cerevisiae aged cells, superoxide DHE fluorescence; hits give low values | hit rate 0.18% among 330,000;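 active = superoxide response under a set limit, about three screen SD below normal, cut at about 65% in these data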;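 note: yeast aged for seven days with compound at 30 °C before DHE staining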
beta cell repl – inducers of beta-cell replication in MIN6 cells. MIN6 cells proliferation, ATPlite luminescence, 48 h; cells starved in 0.2% serum; 100% = growth in 10% serum. proliferation, % at 10 µM. hit rate 0.29% among 330,000. AID 2380;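 active = compounds whose signal lies at least 3.5 SD above the mean of all wells on their plate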
Rce1 inhib – blocks yeast Ras-converting enzyme. Q03530. yeast membranes, quenched prenylated peptide cleavage fluorescence. calls only. hit rate 0.27% among 290,000;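 active = fall in fluorescence gain of 50% or more versus controls, with final raw signal at or below 3038400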
Target sequence (Q03530 whole entry, looked up): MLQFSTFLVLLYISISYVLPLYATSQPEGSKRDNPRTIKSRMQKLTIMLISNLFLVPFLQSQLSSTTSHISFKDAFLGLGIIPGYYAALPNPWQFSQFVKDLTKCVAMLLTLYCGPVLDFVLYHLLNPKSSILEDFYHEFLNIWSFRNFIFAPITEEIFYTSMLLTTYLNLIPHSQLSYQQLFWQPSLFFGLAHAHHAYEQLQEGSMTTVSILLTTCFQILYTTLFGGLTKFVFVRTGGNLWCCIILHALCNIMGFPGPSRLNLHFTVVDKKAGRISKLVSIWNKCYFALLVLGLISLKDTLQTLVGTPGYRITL
CR mimetic CP – yeast aging superoxide inhibition, cherry pick confirmation. hit rate 1% among 850. superoxide response (% of plate), % at 10 µM. S. cerevisiae aging, superoxide DHE fluorescence; hits give low values. AID 434994. shares compounds with Yeast superoxide;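 active = superoxide signal below 65% of the plate average of sample wells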;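 note: cells aged with compound for 7 days at 30 degrees C before staining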
DHE counter – compound alters DHE oxidation or fluorescence in yeast. shares compounds with Yeast superoxide. S. cerevisiae BY4741, flow cytometry; hits give low values. fluorescence response, % at 10 µM. 850 tested, under 10 active;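 active = fluorescence response below 15%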;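 note: lower means stronger quenching of DHE signal or ROS scavenging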
Large screens that a line does not name were inactive (follow-up assays come after a bar, where shown). Shown are actives, neighbours in structure and some others; about 1.9% of the full set was active somewhere.

Cc1cc(C)c(NC(=O)CNC(=O)c2cc(C3CC3)nn2-c2ccccc2)c(C)c1	none (no result: Rce1 inhib)
Cc1nc(SCC(=O)N2CCN(C(=O)c3cccs3)CC2)c2c(C)c(C)sc2n1	none (no result: T cell HTS, Yeast superoxide, Rce1 inhib)
CCCCn1c(N)c(N(CC(C)C)C(=O)c2ccc(-c3ccc(C(C)=O)cc3)o2)c(=O)[nH]c1=O	Yeast superoxide 64.8 | CR mimetic CP inactive | DHE counter inactive
COc1cc(/C=C(\C#N)C(=O)NC(C)C)cc(Cl)c1O	none | CR mimetic CP inactive | DHE counter inactive
COc1ccccc1N1CCN(S(=O)(=O)c2cn(C)cn2)CC1	Yeast superoxide 65.2 | CR mimetic CP inactive | DHE counter inactive
COc1cccc(CNc2nc3cc(-c4ccccc4C)sc3c(=O)n2C)c1OC	none (no result: T cell HTS, V-ATPase pHluor, Yeast superoxide, beta cell repl, Rce1 inhib)
Cc1ccc(-n2nc(C(=O)NN)c(C)c(C#N)c2=O)cc1Cl	none
CCSc1nnc(C)c(=O)n1COC(=O)c1ccc(S(=O)(=O)N2CCCC2)cc1	Yeast superoxide 51.5 | CR mimetic CP inactive | DHE counter inactive
Cc1ccc(-n2c(C)cc(C(=O)COc3cccnc3[N+](=O)[O-])c2C)cc1	none
COc1cccc(CN(C)CC(=O)NCc2ccc(F)cc2)c1OC	Yeast superoxide 38.8 | CR mimetic CP inactive | DHE counter inactive
Clc1ccc(/C=C/c2nc(Cl)c(-c3ccc(Cl)cc3)c(Cl)n2)cc1	Yeast superoxide 62.8 | CR mimetic CP inactive | DHE counter inactive
Cc1ccc(/C=N/NC(=O)c2nnn(-c3nonc3N)c2CNc2ccccc2)cc1	Yeast superoxide 65 | CR mimetic CP inactive | DHE counter inactive
COc1ccc(-c2cc(C(=O)N3CCN(c4ncccn4)CC3)c3ccccc3n2)cc1	none (no result: Rce1 inhib)
CC1CC(C)CN(CC(=O)NCCc2ccc(S(N)(=O)=O)cc2)C1 (configuration not stated)	Yeast superoxide 61.7 | CR mimetic CP inactive | DHE counter inactive
CC(=O)OC1(C(C)=O)CCC2C3CC4OC45CC(O)CCC5(C)C3CCC21C (configuration not stated)	none (no result: T cell HTS, Yeast superoxide, beta cell repl, Rce1 inhib) | CR mimetic CP inactive | DHE counter inactive
COc1ccc(-c2nc3c4c(ncn3n2)-c2ccccc2CC42CCCC2)cc1	Yeast superoxide 63.9 | CR mimetic CP inactive | DHE counter inactive
Cc1ccc(C)c(NC(=O)CN(C)C(=O)c2oc3c(Cl)cccc3c2C)c1	Yeast superoxide 65.5 | CR mimetic CP inactive | DHE counter inactive
O=C1CC(c2ccc3ccccc3c2)NN1 (configuration not stated)	none (no result: Rce1 inhib)
CC(=O)N1CCC(C(=O)Nc2cc(C)cc(C)c2)CC1	Yeast superoxide 61.4 (no result: Rce1 inhib) | CR mimetic CP inactive | DHE counter inactive
COc1ccc(CC(=O)N(Cc2ccccc2)c2cccc(C)c2)cc1OC	Yeast superoxide 63.6 | CR mimetic CP inactive | DHE counter inactive
O=c1[nH]c(=S)[nH]c2c1C(C1CCCCC1)OC(C1CCCCC1)C2 (configuration not stated)	none (no result: T cell HTS, V-ATPase pHluor, Yeast superoxide, beta cell repl, Rce1 inhib)
O=C(Cc1ccc(Cl)cc1)N1CCC2(CC1)NCCc1[nH]cnc12	Yeast superoxide 63.9 | CR mimetic CP inactive | DHE counter inactive
C(=N\Nc1ncnc2sc3c(c12)CCC3)/c1ccncc1	none
COC(=O)[C@]12C[C@H](CC(=O)NCc3ccc(C)o3)C(=O)N(Cc3ccc(Cl)cc3Cl)C1=C[C@H](COCc1ccccc1)O[C@@H]2C	none (no result: T cell HTS, V-ATPase pHluor, Yeast superoxide, beta cell repl, Rce1 inhib)
CC(=O)Nc1ccc(NC(=O)CN2CCN(c3ccccn3)CC2)cc1	Yeast superoxide 53 | CR mimetic CP inactive | DHE counter inactive
CCOC(=O)c1c(C)nc2ccc(Cl)cc2c1-c1ccccc1	Yeast superoxide 62 | CR mimetic CP inactive | DHE counter inactive
N#CCCN(Cc1ccccc1)C(=S)NC(=O)c1ccccc1	Yeast superoxide 57.2 | CR mimetic CP inactive | DHE counter inactive
COc1ccccc1C(CC(=O)O)c1ccc2c(c1)OCO2 (configuration not stated)	none
Cc1cc2ccccn2c1C(=O)c1ccccc1F	Yeast superoxide 62 | CR mimetic CP inactive | DHE counter inactive
O=C1NCCN(CC2CCN(CC3CCCC3)CC2)C1=O	none (no result: T cell HTS, Yeast superoxide, beta cell repl, Rce1 inhib)
Cc1ccc(-c2c(C(=O)N/N=C/c3ccoc3)nnn2-c2nonc2N)cc1	none
Cc1c(Cl)cccc1NC(=O)CNC(=O)CCS(=O)(=O)c1ccc(F)cc1	none (no result: Rce1 inhib)
Cc1ccc(C(=O)N2CCN(c3ccccc3)CC2)cc1C	none | CR mimetic CP inactive | DHE counter inactive
S=c1[nH]cc(-c2ccccc2)n1-c1ccccc1Cl	none
COc1cccc(C2CC(c3ccccc3)Nc3nc(N)nn32)c1 (configuration not stated)	none
c1cc2c(cc1CN1CCN(C3CCCCCC3)CC1)OCO2	Yeast superoxide 44 | CR mimetic CP inactive | DHE counter inactive
C=CCn1c(SCC(=O)Nc2ccc3c(c2)OCCO3)nnc1-c1ccco1	none (no result: T cell HTS) | CR mimetic CP inactive | DHE counter inactive
Cn1c(Cc2cccs2)nnc1SCC(=O)Nc1ccc2c(c1)OCCO2	none (no result: T cell HTS, V-ATPase pHluor, Yeast superoxide, beta cell repl, Rce1 inhib)
Cc1cc(NS(=O)(=O)c2ccccc2)cc(Cl)c1O	none (no result: Rce1 inhib) | CR mimetic CP inactive | DHE counter inactive
COCCn1c(C)cc(C(=O)CN2CCCCC2)c1C	none
COc1ccc(S(=O)(=O)Nc2cccc(Cl)c2)cc1OC	none | CR mimetic CP inactive | DHE counter inactive
CCOC(=O)CSC1=Nc2ccccc2C2=NC(CC(=O)NCc3ccccc3)C(=O)N12 (configuration not stated)	none
Cc1ccc(N2CCN(C(=O)c3ccccc3F)CC2)c(C)c1	none | CR mimetic CP inactive | DHE counter inactive
CCC(=O)c1ccc(N2CCN(C(=O)c3ccccc3F)CC2)c(F)c1	none
CC1(C)CC(=O)c2c(-c3cccs3)n[nH]c2C1	Yeast superoxide 63.8 | CR mimetic CP inactive | DHE counter inactive
CC(C)C(C(=O)O)N1C(=O)C2C3CCC(C3)C2C1=O (configuration not stated)	none (no result: T cell HTS, Yeast superoxide, beta cell repl, Rce1 inhib)
COc1cc(/C=C2\CC(C(C)(C)C)C/C(=C\c3cc(OC)c(OC)c(OC)c3)C2=O)cc(OC)c1OC (configuration not stated)	Yeast superoxide 56.6 | CR mimetic CP inactive | DHE counter inactive
CC(C)(C)C(=O)NC1CCCCN(Cc2cccc(Cl)c2)C1=O (configuration not stated)	none (no result: T cell HTS, V-ATPase pHluor, Yeast superoxide, beta cell repl, Rce1 inhib)
CCN(CC)C(=O)c1ccc(/C=C/c2c[nH]c3ccccc23)[n+](C)c1	none
N#Cc1ccc(Nc2ccccc2)c(N)c1	Yeast superoxide 60.8 | CR mimetic CP inactive | DHE counter inactive
COc1cccc(NC(=O)c2nc(SC)ncc2Cl)c1	none | CR mimetic CP inactive | DHE counter inactive
Cc1ccc(-n2nc3ccc(NC(=O)/C=C/c4ccco4)cc3n2)cc1	Yeast superoxide 54.5 | CR mimetic CP inactive | DHE counter inactive
Cc1ncsc1CCOC(=O)c1ccc(N2CCOCC2)c([N+](=O)[O-])c1	none

From PubChem BioAssay
